Laboratory results from ChEMBL document CHEMBL1142963, “Novel sigma receptor ligands: synthesis and biological profile” (J Med Chem, 2007).
Calls of active or inactive are those of the source. No cut-off for these calls is given here.

Organism: Rattus norvegicus
Test: Increase in TG-2 expression in albino Wistar rat primary 14 DIV astroglial cell at 25 uM after 24 hrs by CLSM analysis
Type: functional
Procedure, shortened: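 Astrocytes at 14 DIV were treated with 25 µM for 24 h and fixed in 4% paraformaldehyde for 20 min. They were blocked with 1% normal serum for 1 h, then incubated overnight with anti-TG-2 monoclonal (1:500), followed by FITC and TRITC anti-IgG (1:64, 2 h each). Confocal imaging at fixed settings measured cytosolic and nuclear fluorescence intensity versus control after nonspecific subtraction.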

Which Activity does the source give for `COC(=O)C1(c2ccc(C)cc2)CC1CN1CCC(O)(c2ccccc2)CC1` (stereo unspecified) here?
Its Activity is “Active”.
